Source: ChEMBL document CHEMBL4609997, “Synthesis and biological activities of amino acids functionalized α-GalCer analogues” (Bioorg Med Chem, 2020)
Calls of active or inactive are those of the source. The calls are words filed in the database; no cut-off is given here.

Experiments:
[1] = target: T1, Antigen-presenting glycoprotein CD1d (Mus musculus) (UniProt P11609+P11610); assay: Binding affinity to CD1d in C57BL/6 mouse splenocytes assessed as iNKT cell stimulating activity by measuring maximal induction of Th2-cytokine, IL-4 production at 1 uM incubated for 48 hrs by ELISA; format: cell-based
How it was run: (§1)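 Spleens from female C57BL/6 mice passed through a 100 µM strainer, RBC-lysed (ammonium chloride/KHCO3/EDTA buffer, pH 7.2, 5 min, 4 °C), PBS-washed. Splenocytes at 1×10^5/well in RPMI 1640 with 10% FBS and 1% penicillin-streptomycin, exposed to glycolipid at three concentrations (0.01-1 µM) for 48 h at 37 °C. IFN-γ and IL-4 in supernatant measured by ELISA (pg/mL); α-GalCer positive control.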

[2] = target: T1, Antigen-presenting glycoprotein CD1d (Mus musculus); assay: Binding affinity to CD1d in C57BL/6 mouse splenocytes assessed as iNKT cell stimulating activity by measuring maximal induction of Th1-cytokine, IFN-gamma production at 1 uM incubated for 48 hrs by ELISA; format: cell-based; how it was run: as §1
[3] = target: T1, Antigen-presenting glycoprotein CD1d (Mus musculus); assay: Binding affinity to CD1d in C57BL/6 mouse splenocytes assessed as iNKT cell stimulating activity by measuring induction of Th2-cytokine, IL-4 production incubated for 48 hrs by ELISA; format: cell-based; how it was run: as §1
[4] = target: T1, Antigen-presenting glycoprotein CD1d (Mus musculus); assay: Binding affinity to CD1d in C57BL/6 mouse splenocytes assessed as iNKT cell stimulating activity by measuring induction of Th1-cytokine, IFN-gamma production incubated for 48 hrs by ELISA; format: cell-based; how it was run: as §1
Splenocyte [5] = assay: Induction of cell proliferation in C57BL/6 mouse splenocytes at 1 uM incubated for 48 hrs by MTT assay; format: functional, cell-based
How it was run: (§2)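 Female C57BL/6 splenocytes, strained and RBC-lysed, plated at 1×10^5/well in RPMI 1640 with 10% FBS and 1% penicillin-streptomycin, treated 48 h at 37 °C at 1, 0.1 and 0.01 µM. MTT (5 mg/mL) added for 4 h, formazan dissolved in DMSO, OD read at 570 nm. Viability given as % of medium-only control cells.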

Splenocyte [6] = assay: Cytotoxicity against C57BL/6 mouse splenocytes assessed as reduction in cell viability at 0.01 to 1 uM incubated for 48 hrs by MTT assay; format: cell-based; how it was run: as §2
Mus musculus [7] = assay: Immunostimulatory activity in C57BL/6 mouse assessed as induction of Th1 cytokine-biased response by measuring IFN-gamma/IL-4 ratio at 100 ug/kg, ip measured after 24 hrs by ELISA
Mus musculus [8] = assay: Immunostimulatory activity in C57BL/6 mouse assessed as increase in IL-4 level in serum at 100 ug/kg, ip measured after 6 hrs by ELISA; format: functional, organism-based
How it was run: (§3)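 Female C57BL/6 mice, 7-8 weeks, 25-28 g, SPF housing. Glycolipid 1 mg/mL DMSO stock diluted in PBS, given ip at 100 µg/kg. Serum taken at several time points after injection and IFN-γ and IL-4 measured by ELISA; 3 mice per group, each serum tested individually.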

Splenocyte [9] = assay: Induction of cell proliferation in C57BL/6 mouse splenocytes incubated for 48 hrs by MTT assay; format: functional, cell-based; how it was run: as §2
Mus musculus [10] = assay: Immunostimulatory activity in C57BL/6 mouse assessed as IFN-gamma level in serum at 100 ug/kg, ip measured after 24 hrs by ELISA; format: functional; how it was run: as §3
Mus musculus [11] = assay: Immunostimulatory activity in C57BL/6 mouse assessed as induction of Th1 cytokine-biased response by measuring AUC ratio of IFN-gamma/IL-4 cytokine release at 100 ug/kg, ip measured after 24 hrs by ELISA; format: functional
How it was run: (§4)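 Female C57BL/6 mice given glycolipid ip at 100 µg/kg (DMSO stock diluted in PBS). Serum IFN-γ and IL-4 measured by ELISA at several time points up to 24 h, 3 mice per group tested individually. Th1 bias expressed as IFN-γ/IL-4 ratio and as area-under-curve ratio of IFN-γ/IL-4 release.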

[12] = target: T1, Antigen-presenting glycoprotein CD1d (Mus musculus); assay: Binding affinity to CD1d in C57BL/6 mouse splenocytes assessed as iNKT-cell stimulating activity by measuring IFN-gamma/IL-4 ratio at 0.01 uM incubated for 48 hrs by ELISA; format: cell-based; settings: in the assay text read “IFN-gamma/IL-4 ratio” for “IFN-gamma/IL-6 ratio”
How it was run: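 Splenocytes prepared and cultured as for the cytokine assay (1×10^5/well, RPMI 1640 with 10% FBS, 48 h, 37 °C). IFN-γ and IL-4 determined by ELISA at 0.01 µM glycolipid and expressed as the relative proportion (IFN-γ/IL-4 ratio).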

Mus musculus [13] = assay: Immunostimulatory activity in C57BL/6 mouse assessed as increase in IFN-gamma level in serum at 100 ug/kg, ip measured after 6 to 24 hrs by ELISA; format: functional, organism-based; how it was run: as §3
Mus musculus [14] = assay: Immunostimulatory activity in C57BL/6 mouse assessed as increase in IL-4 level in serum at 100 ug/kg, ip measured after 3 hrs by ELISA; format: functional, organism-based; how it was run: as §3
Mus musculus [15] = assay: Immunostimulatory activity in C57BL/6 mouse assessed as induction of Th1 cytokine-biased response by measuring IFN-gamma/IL-6 ratio at 100 ug/kg, ip measured after 24 hrs by ELISA; format: functional; settings: in the assay text read “IFN-gamma/IL-4 ratio” for “IFN-gamma/IL-6 ratio”; how it was run: as §4

Row | SMILES | Activity [1] | Activity [2] | Activity [3] | Activity [4] | Activity (Splenocyte [5]) | Activity (Splenocyte [6]) | Ratio (Mus musculus [7]) | Activity (Mus musculus [8]) | Activity (Splenocyte [9]) | Activity (Mus musculus [10]) | Ratio (Mus musculus [11]) | Ratio [12] | Activity (Mus musculus [13]) | Activity (Mus musculus [14]) | Ratio (Mus musculus [15])
1 | CCCCCCCCCCCCCCCCCCCCCCCCCC(=O)N[C@@H](CO[C@H]1O[C@H](Cn2cc(C(=O)N[C@@H](CCCCN)C(=O)OC)nn2)[C@H](O)[C@H](O)[C@H]1O)[C@H](O)[C@H](O)CCCCCCCCCCCCCC | Active | Active | Dose-dependent effect | Dose-dependent effect | Active | Non-Toxic | 5.6 | Active | Dose-dependent effect | 3886 pg/mL | 23.6 | 4.9 |  |  | 
2 | CCCCCCCCCCCCCCCCCCCCCCCCCC(=O)N[C@@H](CO[C@H]1O[C@H](Cn2cc(C(=O)NCC(=O)OC)nn2)[C@H](O)[C@H](O)[C@H]1O)[C@H](O)[C@H](O)CCCCCCCCCCCCCC | Active | Active | Dose-dependent effect | Dose-dependent effect | Active | Non-Toxic |  |  | Dose-dependent effect | Active |  | 2.1 | Active | Active | 
3 | CCCCCCCCCCCCCCCCCCCCCCCCCC(=O)N[C@@H](CO[C@H]1O[C@H](Cn2cc(C(=O)N[C@@H](CO)C(=O)OC)nn2)[C@H](O)[C@H](O)[C@H]1O)[C@H](O)[C@H](O)CCCCCCCCCCCCCC | Active | Active | Dose-dependent effect | Dose-dependent effect | Active | Non-Toxic |  |  | Dose-dependent effect | 4755 pg/mL |  | 1.7 | Active | Active | 1.8
4 | CCCCCCCCCCCCCCCCCCCCCCCCCC(=O)N[C@@H](CO[C@H]1O[C@H](CO)[C@H](O)[C@H](O)[C@H]1O)[C@H](O)[C@H](O)CCCCCCCCCCCCCC [RGI-7000] | Active | Active | Dose-dependent effect | Dose-dependent effect |  |  |  |  |  | 2925 pg/mL | 13.2 |  | Active | Active | 2.5
5 | CCCCCCCCCCCCCCCCCCCCCCCCCC(=O)N[C@@H](CO[C@H]1O[C@H](Cn2cc(C(=O)N[C@@H](Cc3ccccc3)C(=O)OC)nn2)[C@H](O)[C@H](O)[C@H]1O)[C@H](O)[C@H](O)CCCCCCCCCCCCCC | Active | Active | Dose-dependent effect | Dose-dependent effect | Active | Non-Toxic |  |  | Dose-dependent effect | Active |  | 3.3 | Active | Active | 
